# XBP1 UPR activ = activators of adaptive XBP1 UPR arm, primary screen, cell-based, CHO-XBP1 luciferase reporter, luminescence, uHTS. IRE1-XBP1 UPR activation; percent of tunicamycin response, DMSO as zero. activation, % at 20 µM. actives 0.33% (n = 330,000). AID 463104, 2010;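 active means versus positive control, 20 µM dose yields 30% or more activation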;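 further: 100% = tunicamycin at 10 µg/mL and 0% = DMSO only wells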
#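 Material: CHO cell line with stable XBP1 luciferase reporter; buffer or medium: F12 medium containing 10% fetal bovine serum; compound: single point, 20 µM final compound, 1% DMSO; incubation: 6 h treatment, 37 °C; measured by: glow luminescence from Steady-Glo reagent; evaluation: activation, % of tunicamycin; control set: tunicamycin high, DMSO low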
# UPR CHOP act = activators of apoptotic CHOP UPR arm, primary screen, cell-based, CHO-CHOP luciferase reporter, luminescence, uHTS. UPR activation; percent of tunicamycin response over DMSO baseline. activation, % at 10 µM. actives 0.34% (n = 330,000);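 active means at 10 µM dose, activation of 40% or more, normalized to positive control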;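 further: 100% = tunicamycin at 10 µg/mL and 0% = DMSO alone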
#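 Assay system: CHO cells with stable CHOP pathway luciferase reporter; Buffer or medium: F12 plus 10% serum; Times: 16-18 h cell attachment, then 6 h compound exposure, 37 °C; Signal: luciferase luminescence; Read-out basis: percent activation relative to tunicamycin control; Control set: tunicamycin high control, DMSO low control.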
# B2AR ag = beta2AR agonists driving receptor internalization, primary screen, cell-based, FAP fluorogen, flow cytometry; Beta-2 adrenergic receptor (Homo sapiens), P07550; Am2.2-beta2AR cells; response, % (no concentration beside the values); actives 0.43% (n = 340,000); AID 504454, 2011;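 active means response above a set limit, near 3 SD of response in nonfluorescent compounds, cut at about 42% in these data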
# Target sequence (P07550 whole entry, looked up): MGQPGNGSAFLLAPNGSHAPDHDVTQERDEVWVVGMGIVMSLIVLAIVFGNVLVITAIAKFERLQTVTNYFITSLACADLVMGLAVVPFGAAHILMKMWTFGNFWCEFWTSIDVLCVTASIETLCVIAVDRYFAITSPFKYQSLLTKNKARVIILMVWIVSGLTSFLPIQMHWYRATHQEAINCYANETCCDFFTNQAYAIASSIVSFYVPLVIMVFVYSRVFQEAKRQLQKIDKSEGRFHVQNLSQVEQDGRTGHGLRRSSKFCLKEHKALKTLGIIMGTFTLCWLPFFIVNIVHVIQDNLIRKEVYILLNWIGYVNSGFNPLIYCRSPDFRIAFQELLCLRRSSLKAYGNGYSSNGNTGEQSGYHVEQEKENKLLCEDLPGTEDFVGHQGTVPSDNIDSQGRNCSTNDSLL
# T cell HTS = modulators of CD8 T cell-vesicle binding, primary screen, mouse 2C CD8+ T cells, flow cytometry. 2C CD8+ T cell-vesicle binding; stronger effect = lower value. AID 2052, 2009. response (vesicle binding), % at 7 µM. actives 0.068% (n = 330,000);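 active means response, share of CD8 T cells binding vesicles, and their 90th percentile fluorescence all below set limits, cut at about 80% in these data, passing the limit was not always enough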;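 further: values below 100% mean blocked vesicle binding to the CD8+ T cells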
#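 Benchmarks: naked versus QL9-loaded vesicles / Assay system: purified 2C TCR transgenic mouse naive CD8+ T cells / Technique: high-throughput flow cytometry with anti-B7-1 and anti-CD8 staining / Timing: Cell–vesicle co-incubation 1.5 h at 37 °C, staining 20 min on ice / Read-out: percent CD8+ FL2 mean versus row control / Probe or stimulus: QL9-loaded Drosophila micro-vesicles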
# UPR CHOP confirm = activators of apoptotic CHOP UPR arm, confirmation, cell-based, CHO-CHOP luciferase reporter, single concentration; actives 64% (n = 1,000); activation, % at 10 µM; CHO-CHOP cells, CHOP-luciferase reporter luminescence; percent of tunicamycin response, DMSO as zero; AID 463112, 2010; shares compounds with UPR CHOP act; in the data active means activation above about 33%;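 further: 0% = DMSO wells and 100% = tunicamycin 10 µg/mL wells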
# * hit, by the source's call; i = inactive; . = not tested or not shown. A selection: hits, their analogues and other compounds. The true share with any hit is near 1%.
SMILES,XBP1 UPR activ,UPR CHOP act,B2AR ag,T cell HTS,UPR CHOP confirm
Cc1cc(Nc2ccccc2)nn1C(=O)c1ccccc1,0,0,0,817,.
Cc1ccc(S(=O)(=O)N(C)CC(=O)OCc2nnc(-c3ccccc3)o2)cc1,0,0,2,168,.
Cc1cc(SCC(=O)N/N=C/c2ccc(O)c(O)c2)c(C)cc1Br,23,57*,10,378,20
COCCN=c1scc(-c2cccs2)n1/N=C/c1ccc(O)c(O)c1O,8,347*,29,202,104*
Cc1ccc2oc(Nc3nc(-c4ccccc4)cc(=O)[nH]3)nc2c1,28,364*,.,.,423*
O=C(CCN1C(=O)/C(=C\c2ccccc2F)SC1=S)N1CCCCC1,-6,43*,2,666,37*
COc1ccc(CC(=O)NCCC2=CCCCC2)cc1,0,0,-7,229,.
CCOC(=O)c1sc(=S)n(Cc2ccccc2)c1N,-2,3,12,449,.
CCOc1ccc(CNC(=O)C2CCN(S(=O)(=O)c3ccc4c(c3)CCCC(=O)N4)CC2)cc1,-2,-1,-4,123,.
CC1CCN(S(=O)(=O)c2ccc3c(c2)C(=NO)c2cc(S(=O)(=O)N4CCC(C)CC4)ccc2-3)CC1,-12,-10,9,i,.
CCS(=O)(=O)c1nc(S(=O)(=O)c2ccc(Cl)cc2)c(NCc2ccccn2)s1,-3,-2,-9,484,.
CCOC(=O)C1=C(CCl)NC(=O)NC1c1ccc2c(c1)OCO2 (stereo unspecified),-5,44*,0,271,37*
CC(C)(C)OC(=O)N1CCC(C(=O)Nc2cccc(C(=O)NCc3ccccc3)c2)CC1,.,.,3,.,.
O=C(N/N=C/c1ccc(O)c(O)c1)c1cc(-c2ccccc2)nc2ccccc12,34*,99*,-4,256,25
COc1cccc(CNCCO)c1OCc1ccccc1Cl,-2,-1,-4,263,.
CCn1c(-c2ccccc2)c(C(=O)CCl)c2ccccc21,7,77*,16,302,110*
C/C(=N\NC(=O)Cc1csc(N2CCOCC2)n1)c1ccccc1,-4,-1,-2,326,.
Cc1ccc(-c2ccc(/C=C/C(=O)c3ccccc3)o2)cc1,0,193*,13,127,2
O=C(c1cnn2c(C(F)(F)F)cc(-c3ccc(F)cc3)nc12)N1CCc2ccccc2C1,-5,1,0,398,.
CCc1nc2nc(C)c(NS(=O)(=O)c3ccc(CC(C)C)cc3)c(=O)n2[nH]1,0,1,13,205,.
O=S(=O)(Nc1cccc2ccccc12)c1ccccc1,2,1,-3,351,.
Cc1ccc(S(=O)(=O)Nc2cccc3cccnc23)c([N+](=O)[O-])c1,-4,404*,13,443,743*
COc1ccccc1-c1nnc(Nc2nc3c(OC)cccc3s2)o1,15,71*,31,423,110*
CCOC(=O)CNC(=O)CSc1nnc(-c2ccco2)n1N,-3,0,1,150,.
O=C1/C(=C/c2ccc(N3CCOCC3)o2)SC(=Nc2ccccc2)N1CCc1c[nH]c2ccccc12,-10,110*,i,767,36*
SMILES,XBP1 UPR activ,UPR CHOP act,B2AR ag,T cell HTS,UPR CHOP confirm
Oc1ccc(CN2CCc3ccccc3C2)c2cccnc12,12,104*,7,136,102*
C/C(=N\NC(=O)c1ccncc1)c1cc2ccccc2o1,2,115*,1,195,1
COc1ccc(S(=O)(=O)N2CCN(C(=O)C3COc4ccccc4O3)CC2)cc1 (stereo unspecified),4,0,0,237,.
CCN=c1scc(C)n1/N=C/c1ccc(O)c(O)c1O,7,79*,8,360,9
COCc1c(C(=O)N/N=C(/C)c2ccccc2)nnn1-c1nonc1N,0,-1,-1,550,.
COc1ccc(Cc2nnc(NC(=O)Nc3ccc(F)cc3)s2)cc1OC,-3,1,-1,0,.

# Source: PubChem (several laboratories)
